Only a sample is shown.
Apaf-1 act: activators of human Apaf-1 apoptosome, primary screen, biochemical, DEVD-Rh110 fluorescence, uHTS | Apoptotic protease-activating factor 1 (Homo sapiens), O14727 | Apaf-1 apoptosome caspase-3 activation; hits give low values | activity change, negative = activation, % at 20 µM | 0.31% of 330,000 active | AID 489031, 2010;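 active means activity change at or below -40% at 20 µM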
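system = biochemical Apaf-1 apoptosome reconstitution | buffer or medium = 20 mM HEPES pH 7.5 with CHAPS, BSA | also added = dATP and cytochrome c as apoptosome triggers, (Z-DEVD)2-Rh110 substrate | incubation = 30 min compound preincubation and 50 min reaction, both room temperature | measured by = fluorescence, 540 nm emission, 480 nm excitation | read-out basis = Caspase-3 cleavage activity downstream of Apaf-1 activation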
Rh110 act interf: Rh110 fluorescence interference by putative Apaf-1 activators, confirmation, artefact control for Apaf-1 activator project, biochemical, 20 µM; shares compounds with Apaf-1 act; 980 tested, under 10 active; fluorescence interference (activity change), % at 20 µM, hits read low; quenched caspase reaction, Ex480/Em540;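 active means mean activity change at or below -40% when tested at 20 µM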
Apaf-1 act conf: Apaf-1 activators, single-dose retest, confirmation, biochemical, fluorescence, DEVD-Rh110, 20 µM. activity change, negative = activation, % at 20 µM. reconstituted apoptosome caspase-3 activity; hits give low values. AID 504617, 2011. 5% of 980 active. shares compounds with Apaf-1 act;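 active means mean activity change at or below -40%, meaning activation of 40% or more, at 20 µM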
Apaf1 act interf: fluorescence interference of Apaf-1 activator hits, dose response, artefact control for Apaf-1 activator project. EC50, µM. fluorescence interference counterscreen, Apaf-1 activator assay. 55 tested, under 10 active. AID 588592, 2011. shares compounds with Apaf-1 act; call rule not given here
The depositor's hits bear a star; x = no result shown.

SMILES	Apaf-1 act	Rh110 act interf	Apaf-1 act conf	others
O=C(Cn1cc(S(=O)(=O)Cc2ccccc2)c2ccccc21)N1CCOCC1	-233*	6	4
CCOc1c(O)ccc(/C=C2\SC(=S)NC2=O)c1[N+](=O)[O-]	56	x	x
Cc1ccc(C=Nc2ccc(N(C)C)cc2)o1	51	x	x
N#CCCN(C(=O)COC(=O)C12CC3CC(CC(O)(C3)C1)C2)c1ccc(F)cc1	43	x	x
COc1ccc(CC(=O)N(Cc2ccccc2)c2ccc(C)cc2)cc1S(=O)(=O)N1CCOCC1	43	x	x
CSc1ccc2c(c1)N(CCC1CCCCN1C)c1ccccc1S2 (stereo unspecified)	55	x	x
CSc1ccc(C=NNc2ccc(S(=O)(=O)Nc3ccccc3C(=O)O)cc2[N+](=O)[O-])cc1	-90*	11	-133*	Apaf1 act interf=>100
COc1cc(C2NC(=O)NC(C)=C2C(=O)OCC2CCCO2)cc(OC)c1OC (stereo unspecified)	-359*	9	11
Nc1nc2ccc(OC(F)(F)F)cc2s1	-1	x	x
O=C(NCc1ccc2c(c1)OCO2)Nc1cccc(Cl)c1	-45*	-4	10
N#Cc1c(N)n(CCc2ccc(F)cc2)c2nc3ccccc3nc12	82	x	x
CCCCCn1c(N2CCC(Cc3ccccc3)CC2)nc2c1c(=O)[nH]c(=O)n2C	46	x	x
CCN1CCN(Cc2ccc(NC(=O)c3cc(NC(=O)C(=O)c4c[nH]c5ccccc45)cc(OC)c3)cc2C(F)(F)F)CC1	41	x	x
COC(=O)CCCC1=CC2=C(c3ccccc3)C(=O)C(C)(OC(=O)C3CCCC3)C(=O)C2=CN1CC(C)C (stereo unspecified)	41	x	x
OCc1cn(-c2ccc(Cl)cc2)nn1	-56*	8	12
O=C(COc1ccccc1)NCC(=O)NC1CCCCC1	-40*	3	9
COc1ccc(CC(=O)N(C)CC(=O)Nc2c(C)cccc2C)cc1S(=O)(=O)N1CCOCC1	60	x	x
Cc1cc2oc3cc(NCCC4CCCN4C)ccc3c(=O)c2cc1C (stereo unspecified)	44	x	x
COC(=O)C1=C(N)OC2=C(C(=O)CC(C)(C)C2)C1c1cccnc1 (stereo unspecified)	-308*	6	12
COc1cc(OC)c2c(-c3ccccc3)cc(=O)oc2c1C(CCN1CCOCC1)c1ccc2c(c1)OCO2 (stereo unspecified)	42	x	x
CN1CCC[C@H]1c1cccnc1	-2	x	x
COc1cccc(NC(=S)NC(=O)c2cncc(Br)c2)c1	-318*	-1	10
CC(=O)Nc1ccc(CN2CCc3c([nH]c4ccccc34)C2C(C)(C)C)cc1 (stereo unspecified)	-55*	9	15
COc1ccc(O[C@H]2C=C[C@@H](c3ccccc3)O[C@@H]2CO/N=C(\C)CCN2CCc3nc(-c4ccccc4)c(-c4ccccc4)cc3C2)cc1	48	x	x
O=c1[nH]c(N2CCOCC2)cc2ccccc12	93	x	x
SMILES	Apaf-1 act	Rh110 act interf	Apaf-1 act conf	others
COc1ccc(C2CC(=O)c3cnc(NC(=O)c4ccco4)nc3C2)cc1 (stereo unspecified)	-139*	-7	6
CC(=O)Nc1cccc(NC(=S)Nc2cccc3ccccc23)c1	97	x	x
CCc1ccccc1NC(=O)CCS(=O)(=O)c1ccc(OC)cc1	-117*	0	-3
Oc1ccc(NCc2ccccc2OCc2ccccc2F)cc1	92	x	x
CN(C)c1ncc(C2=C(Cl)C(=O)C(N3CCCC3)=C(Cl)C2=O)s1	83	x	x
Cc1onc(-c2ccccc2Cl)c1C(=O)NCc1ccc2c(c1)cc(C)n2C	53	x	x
CNC[C@H](CC1CCCCC1)NC[C@H](Cc1ccccc1)NCCC12CC3CC(CC(C3)C1)C2	74	x	x
C=C(C)C(=O)Nc1cccc(C2=NOC3(C2)C[C@@H](C(N)=O)N(C(=O)CCCCC)C3)c1 (stereo partly specified)	-333*	5	-121*	Apaf1 act interf=>100
O=C(NC(=S)Nn1cnc2c(cnn2-c2ccccc2)c1=O)c1ccc(Oc2ccccc2)cc1	41	x	x
COC(=O)c1cccc(C23CC4(C2)[C@H](CN(CC2CCCCC2)[C@@H]4c2ccccc2)C3c2ccccc2)c1 (stereo partly specified)	40	x	x
CCOc1cc(CNc2ccc(N3CCCCC3)cc2)cc(Br)c1OCC(=O)NC(C)(C)C	44	x	x
Cc1cc(C)cc(Oc2coc3cc(OC(=O)c4cccs4)ccc3c2=O)c1	-560*	10	12
COC(=O)c1ccccc1-c1ccc(/C=C2\C(=O)N(c3ccccc3)N=C2c2ccccc2)o1	62	x	x	Apaf1 act interf=>100
Cc1c(Cl)cccc1N=C1SCCN1C(=O)CN1C(=O)NC2(CCCC2)C1=O	40	x	x
CCOc1ccccc1NC(=O)C(CC(C)C)NC(=O)C1CCCCC1 (stereo unspecified)	-53*	2	-1
Cc1cccc(CC(=O)Nc2ccon2)c1	-278*	6	8
Cc1cccc(N2CCN(C(=O)c3cc4cc(F)ccc4[nH]3)CC2)c1C	42	x	x

High-throughput results as filed in PubChem.
